Laboratory results as given in ChEMBL document CHEMBL1165943, “Design and synthesis of new anticancer pyrimidines with multiple-kinase inhibitory effect” (Bioorg Med Chem, 2010).

How the values were obtained:
Format in all cases: functional
[1] = system: K562; test: Cytotoxicity against human K562 cells assessed as cell growth at 10 uM
Outline: (§1)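 Single-dose screen at 10 μM across the 60-cell-line panel. Cells grown in RPMI 1640 with 5% FBS and 2 mM L-glutamine, seeded at 5,000–40,000 cells/well according to doubling time, and treated 24 h later. Exposure lasted 48 h at 37 °C, 5% CO₂. Adherent cells were fixed with cold TCA, suspension cells were fixed settled, and both were stained with SRB and read at 515 nm. Growth % was recorded, with inhibition % = 100 − growth %.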

[2] = system: MOLT-4; test: Cytotoxicity against human MOLT4 cells assessed as cell growth at 10 uM; outline: as §1
[3] = system: SR; test: Cytotoxicity against human SR cells assessed as cell growth at 10 uM; outline: as §1
[4] = system: EKVX; test: Cytotoxicity against human EKVX cells assessed as cell growth at 10 uM
Outline: (§2)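 Single-concentration screen at 10 μM across the 60-cell-line panel (nine tissue types); growth percentage recorded per cell line, with inhibition taken as 100 minus growth percentage.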

[5] = system: NCI-H226; test: Cytotoxicity against human NCI-H226 cells assessed as cell growth at 10 uM; outline: as §1
[6] = system: NCI-H23; test: Cytotoxicity against human NCI-H23 cells assessed as cell growth at 10 uM; outline: as §1
[7] = system: NCI-H322M; test: Cytotoxicity against human NCI-H322M cells assessed as cell growth at 10 uM; outline: as §1
[8] = system: NCI-H522; test: Cytotoxicity against human NCI-H522 cells assessed as cell growth at 10 uM; outline: as §1
[9] = system: HCC 2998; test: Cytotoxicity against human HCC2998 cells assessed as cell growth at 10 uM; outline: as §2
[10] = system: HCT-116; test: Cytotoxicity against human HCT116 cells assessed as cell growth at 10 uM; outline: as §2
[11] = system: HCT-15; test: Cytotoxicity against human HCT15 cells assessed as cell growth at 10 uM; outline: as §2
[12] = system: KM12; test: Cytotoxicity against human KM12 cells assessed as cell growth at 10 uM; outline: as §1
[13] = system: SW-620; test: Cytotoxicity against human SW620 cells assessed as cell growth at 10 uM; outline: as §1
[14] = system: SF-295; test: Cytotoxicity against human SF295 cells assessed as cell growth at 10 uM; outline: as §1
[15] = system: SF-539; test: Cytotoxicity against human SF539 cells assessed as cell growth at 10 uM; outline: as §1
[16] = system: SNB-75; test: Cytotoxicity against human SNB75 cells assessed as cell growth at 10 uM; outline: as §1
[17] = system: Malme-3M; test: Cytotoxicity against human MALME-3M cells assessed as cell growth at 10 uM; outline: as §1
[18] = system: M14; test: Cytotoxicity against human M14 cells assessed as cell growth at 10 uM; conditions: Homo sapiens, M14; read-out: Activity; outline: as §1
[19] = system: SK-MEL-2; test: Cytotoxicity against human SK-MEL-2 cells assessed as cell growth at 10 uM; conditions: Homo sapiens, SK-MEL-2; read-out: Activity; outline: as §1
[20] = system: SK-MEL-28; test: Cytotoxicity against human SK-MEL-28 cells assessed as cell growth at 10 uM; conditions: Homo sapiens, SK-MEL-28; read-out: Activity; outline: as §1
[21] = system: SK-MEL-5; test: Cytotoxicity against human SK-MEL-5 cells assessed as cell growth at 10 uM; conditions: Homo sapiens, SK-MEL-5; read-out: Activity; outline: as §1
[22] = system: IGROV-1; test: Cytotoxicity against human IGROV1 cells assessed as cell growth at 10 uM; conditions: Homo sapiens, IGROV-1; read-out: Activity; outline: as §1
[23] = system: OVCAR-3; test: Cytotoxicity against human OVCAR-3 cells assessed as cell growth at 10 uM; conditions: Homo sapiens, OVCAR-3; read-out: Activity; outline: as §1
[24] = system: OVCAR-5; test: Cytotoxicity against human OVCAR5 cells assessed as cell growth at 10 uM; outline: as §1
[25] = system: NCI/ADR-RES; test: Cytotoxicity against human NCI/ADR-RES cells assessed as cell growth at 10 uM; conditions: Homo sapiens, NCI/ADR-RES; read-out: Activity; outline: as §1
[26] = system: SK-OV-3; test: Cytotoxicity against human SKOV3 cells assessed as cell growth at 10 uM; conditions: Homo sapiens, SK-OV-3; read-out: Activity; outline: as §1
[27] = system: 786-0; test: Cytotoxicity against human 786-0 cells assessed as cell growth at 10 uM; conditions: Homo sapiens, 786-0; read-out: Activity; outline: as §2
[28] = system: A498; test: Cytotoxicity against human A498 cells assessed as cell growth at 10 uM; conditions: Homo sapiens, A498; read-out: Activity; outline: as §2
[29] = system: ACHN; test: Cytotoxicity against human ACHN cells assessed as cell growth at 10 uM; conditions: Homo sapiens, ACHN; read-out: Activity; outline: as §2
[30] = system: CAKI-1; test: Cytotoxicity against human Caki1 cells assessed as cell growth at 10 uM; conditions: Homo sapiens, CAKI-1; read-out: Activity; outline: as §2
[31] = system: TK-10; test: Cytotoxicity against human TK10 cells assessed as cell growth at 10 uM; conditions: Homo sapiens, TK-10; read-out: Activity; outline: as §1
[32] = system: UO-31; test: Cytotoxicity against human UO31 cells assessed as cell growth at 10 uM; conditions: Homo sapiens, UO-31; read-out: Activity; outline: as §1
[33] = system: PC-3; test: Cytotoxicity against human PC3 cells assessed as cell growth at 10 uM; conditions: Homo sapiens, PC-3; read-out: Activity; outline: as §1
[34] = system: DU-145; test: Cytotoxicity against human DU145 cells assessed as cell growth at 10 uM; conditions: Homo sapiens, DU-145; read-out: Activity; outline: as §2
[35] = system: MCF7; test: Cytotoxicity against human MCF7 cells assessed as cell growth at 10 uM; conditions: Homo sapiens, MCF7; read-out: Activity; outline: as §1
[36] = system: MDA-MB-231; test: Cytotoxicity against human MDA-MB-231 cells assessed as cell growth at 10 uM; conditions: Homo sapiens, MDA-MB-231; read-out: Activity; outline: as §1
[37] = system: BT-549; test: Cytotoxicity against human BT549 cells assessed as cell growth at 10 uM; outline: as §2
[38] = system: T47D; test: Cytotoxicity against human T47D cells assessed as cell growth at 10 uM; conditions: Homo sapiens, T47D; read-out: Activity; outline: as §1
[39] = system: MDA-MB-468; test: Cytotoxicity against human MDA-MB-468 cells assessed as cell growth at 10 uM; conditions: Homo sapiens, MDA-MB-468; read-out: Activity; outline: as §1

Compound | growth at 10 µM [18] | growth at 10 µM [19] | growth at 10 µM [20] | growth at 10 µM [21] | growth at 10 µM [22] | growth at 10 µM [23] | growth at 10 µM [25] | growth at 10 µM [26] | growth at 10 µM [27] | growth at 10 µM [28] | growth at 10 µM [29] | growth at 10 µM [30] | growth at 10 µM [31] | growth at 10 µM [32] | growth at 10 µM [33] | growth at 10 µM [34] | growth at 10 µM [35] | growth at 10 µM [36] | growth at 10 µM [38] | growth at 10 µM [39] | further results
FC(F)(F)c1cc(Nc2nccc(-c3ccc(Nc4ccccc4)nc3)n2)cc(C(F)(F)F)c1 | 111% | 92.1% | 110% | 99.1% | 102% | 119% | 102% | 89.9% | 105% | 104% | 91.3% | 98% | 119% | 79.5% | 95.2% | 111% | 75.4% | 97.5% | 84.5% | 89.6% | growth at 10 µM ([1]; Homo sapiens, K562, read-out: Activity): 92.9%; growth at 10 µM ([2]; Homo sapiens, MOLT-4, read-out: Activity): 87.6%; growth at 10 µM ([3]; Homo sapiens, SR, read-out: Activity): 90%; growth at 10 µM ([4]; Homo sapiens, EKVX, read-out: Activity): 108%; growth at 10 µM ([5]; Homo sapiens, NCI-H226, read-out: Activity): 98%; growth at 10 µM ([6]; Homo sapiens, NCI-H23, read-out: Activity): 98.2%; growth at 10 µM ([7]; Homo sapiens, NCI-H322M, read-out: Activity): 96.6%; growth at 10 µM ([8]; Homo sapiens, NCI-H522, read-out: Activity): 96.5%; growth at 10 µM ([9]; Homo sapiens, HCC 2998, read-out: Activity): 100%; growth at 10 µM ([10]; Homo sapiens, HCT-116, read-out: Activity): 108%; growth at 10 µM ([11]; Homo sapiens, HCT-15, read-out: Activity): 97.4%; growth at 10 µM ([12]; Homo sapiens, KM12, read-out: Activity): 112%; growth at 10 µM ([13]; Homo sapiens, SW-620, read-out: Activity): 101%; growth at 10 µM ([14]; Homo sapiens, SF-295, read-out: Activity): 112%; growth at 10 µM ([15]; Homo sapiens, SF-539, read-out: Activity): 94.9%; growth at 10 µM ([16]; Homo sapiens, SNB-75, read-out: Activity): 86.5%; growth at 10 µM ([17]; Homo sapiens, Malme-3M, read-out: Activity): 117%; growth at 10 µM ([24]; Homo sapiens, OVCAR-5, read-out: Activity): 97.3%; growth at 10 µM ([37]; Homo sapiens, BT-549, read-out: Activity): 105%
CC(=O)c1ccccc1-c1ccc(-c2ccnc(NC(=O)Nc3cc(C(F)(F)F)cc(C(F)(F)F)c3)n2)cn1.Cl | 98.2% | 78.8% | 103% | 103% | 91% | 108% | 80.9% | 76.5% | 79.5% | 113% | 91% | 78.4% | 90.3% | 75% | 89.9% | 109% | 89.8% | 83.7% | 85.4% | 74.7% | Activity [1]: 80.11%; Activity [2]: 93.09%; Activity [3]: 97.1%; Activity [4]: 87.92%; Activity [5]: 103.94%; Activity [6]: 84.35%; Activity [7]: 92.06%; Activity [8]: 77.27%; Activity [9]: 88.79%; Activity [10]: 81.77%; Activity [11]: 95.89%; Activity [12]: 92.08%; Activity [13]: 95.07%; Activity [14]: 80.92%; Activity [15]: 91.97%; Activity [16]: 77.47%; Activity [17]: 85.32%; Activity [24]: 81.55%; Activity [37]: 63.01%
